pEC50: −log10 of the molar value. Activity calls are given as the source filed them. The rule behind the calls is not given here.
Assays:
[1] = (§1) Reversal of LPS-induced RGS10 silencing in mouse single close BV-2 cells assessed as RGS10 protein level by measuring LPS response measured after 24 hrs by Nano-Glo HiBit Lytic detection assay; assay type: functional; set-up: concentration or dose not given beside the values
Outline: (§2)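 HiBiT-knock-in BV-2 single clone exposed to LPS at 10 ng/mL final for 24 h at 37 °C in phenol red-free assay medium; RGS10-HiBiT measured by Nano-Glo HiBiT lytic detection (LgBiT 1:100, substrate 1:50), luminescence read after 15 min at room temperature.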

[2] = Induction of RGS10 expression in mouse single close BV-2 cells assessed as RGS10 protein level by measuring luminescence signal measured after 24 hrs by Nano-Glo HiBit Lytic detection assay; assay type: functional; set-up: concentration or dose not given beside the values
Outline: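 BV-2-RGS10-HiBiT single-clone cells (CRISPR HiBiT tag at RGS10 C-terminus) in phenol red-free DMEM, 10% ultralow IgG FBS; IFNγ 10 ng/mL final plus compound 1–100 μM, 24 h, 37 °C. GF-AFC viability fluorescence (390/505) read first, then Nano-Glo HiBiT lytic luminescence (LgBiT 1:100, substrate 1:50); RLU/RFU expressed as % of IFNγ alone; 4 independent experiments in triplicate.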

[3] = Reversal of IFNgamma-induced RGS10 silencing in mouse single close BV-2 cells assessed as IFN response measured after 24 hrs by Nano-Glo HiBit Lytic detection assay relative to control; assay type: functional; set-up: concentration or dose not given beside the values
Outline: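 HiBiT-tagged BV-2-RGS10 clone treated with compound at 20 μM plus IFNγ 10 ng/mL for 24 h at 37 °C; viability by GF-AFC fluorescence, then HiBiT lytic luminescence; signal normalized RLU/RFU, expressed as % of IFNγ-alone signal; four independent experiments in triplicate, one-way ANOVA with Dunnett's test.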

BV-2 [4] = assay: as §1; assay type: functional; set-up: concentration or dose not given beside the values; outline: as §2
BV-2 [5] = assay: Reversal of IFNgamma-induced inflammatory gene expression in mouse single close BV-2 cells assessed as reversal of COX-2 expression at 20 uM measured after 24 hrs by qRT-PCR analysis; assay type: functional, cell-based
Outline: (§3)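 BV-2 cells treated 24 h with IFNγ 10 ng/mL with or without compound at 20 μM; iNOS, COX-2 and TNFα mRNA measured by one-step qRT-PCR (100 ng RNA template, 0.4 μM primers, 40 cycles), Cq read each cycle.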

BV-2 [6] = assay: Reversal of IFNgamma-induced inflammatory gene expression in mouse single close BV-2 cells assessed as reversal of iNOS expression at 20 uM measured after 24 hrs by qRT-PCR analysis; assay type: functional, cell-based; outline: as §3
BV-2 [7] = assay: Reversal of IFNgamma-induced RGS10 silencing in mouse single close BV-2 cells assessed as suppression of RGS10 protein level at 20 uM measured after 24 hrs by Western blot analysis; assay type: functional, cell-based
Outline: (§4)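 Parental BV-2 cells, IFNγ 10 ng/mL with compound 20 μM for 24 h or 48 h; lysates in Tris/NaCl/Triton/SDS buffer with protease inhibitors, equal protein on 12% SDS-PAGE, goat anti-RGS10 (1:1,000) with β-actin or GAPDH loading control, infrared secondary detection; four independent experiments in duplicate.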

BV-2 [8] = assay: Reversal of IFNgamma-induced inflammatory gene expression in mouse single close BV-2 cells assessed as reversal of TNFalpha expression at 20 uM measured after 24 hrs by qRT-PCR analysis; assay type: functional, cell-based; outline: as §3
[9] = Reversal of IFNgamma-induced RGS10 silencing in mouse single close BV-2 cells assessed as RGS10 protein level by measuring luminescence signal measured after 24 hrs by Nano-Glo HiBit Lytic detection assay; conditions: BV-2, 24 h
BV-2 [10] = assay: Reversal of IFNgamma-induced RGS10 silencing in mouse single close BV-2 cells assessed as suppression of RGS10 protein level at 20 uM measured after 48 hrs by Western blot analysis; assay type: functional, cell-based; outline: as §4
BV-2 [11] = assay: Reversal of IFNgamma-induced RGS10 silencing in mouse single close BV-2 cells assessed as increase in of RGS10 mRNA level measured after 24 hrs by qRT-PCR analysis; assay type: functional, cell-based; conditions: dose 0.5-20 µM
Outline: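 Parental BV-2 cells given IFNγ 10 ng/mL for 24 h with compound 0.5–20 μM; RGS10 mRNA by one-step qRT-PCR (100 ng RNA, 0.4 μM primers; RT 55 °C 10 min, 40 cycles 95 °C/60 °C), Cq values with melt curve.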

| Compound | Activity [1] | Activity [2] | Activity [3] | Activity (BV-2 [4]) | Activity (BV-2 [5]) | Activity (BV-2 [6]) | Activity (BV-2 [7]) | Activity (BV-2 [8]) | pEC50 [9] | Activity (BV-2 [10]) | Activity (BV-2 [11]) |
| --- | --- | --- | --- | --- | --- | --- | --- | --- | --- | --- | --- |
| CCOc1ccc(-c2nc(C3CC(=O)N(c4ccc(C)cc4)C3)no2)cc1 (centres undefined) | 104.7% | 85.6% | 97.4% |  |  |  |  |  |  |  |  |
| Cc1ccc(-n2c(=O)c3c(cc(C)n3C)n(CC(=O)Nc3ccc(Br)cc3F)c2=O)cc1 |  | 156.8% | 90.1% | inactive |  |  |  |  |  |  |  |
| COc1ccc(C2NC(=O)N(CC(=O)N3CCCCCC3)C3=C2C(=O)OC3)cc1 (centres undefined) | 87.4% | 104.8% | 102.4% |  |  |  |  |  |  |  |  |
| Cc1cc(C)c2c(=O)cc(CN(Cc3ccccc3)Cc3ccco3)[nH]c2c1 | 92.8% | 98.5% | 230.6% |  | Active | Active | inactive | inactive | 4.86 |  |  |
| COCCOC1CCN(C(=O)Nc2ccc(C(=O)OC)cc2)CC1 | 121.7% | 101.2% | 106.7% |  |  |  |  |  |  |  |  |
| Cc1cccc(-n2c(=O)c3c(cc(C)n3C)n(CC(=O)Nc3ccc(C(F)(F)F)cc3)c2=O)c1 | 113.8% | 95.9% | 145.1% |  |  |  |  |  |  |  |  |
| CCc1cc(-c2csc(S(=O)(=O)Nc3ccc(C)cc3Br)c2)on1 | 104.1% | 76.8% | 206.2% |  | Active | Active | inactive | inactive | 4.47 | Active | Dose-dependent-effect; Significant Reversal Achieved At > 5 Um |
| CC1=NS(=O)(=O)N(C)C=C1C(=O)OCc1nc(-c2cccc(F)c2)no1 | 90.3% | 78.9% | 94.3% |  |  |  |  |  |  |  |  |
| Cc1cc(C)cc(Nc2nc(C)cc(=O)n2CC(=O)Nc2cccc(C#N)c2)c1 | 105.8% | 116.1% | 102.4% |  |  |  |  |  |  |  |  |
| O=C(CN1C(=O)NC(c2ccc(Cl)cc2)C2=C1COC2=O)Nc1cc(F)cc(F)c1 (centres undefined) | 80.4% | 56.8% | 186.7% |  |  | Active | inactive | inactive | 4.51 |  |  |
| COc1cccc(CNC(=O)c2ccc3c(Cl)c4c(nc3c2)CCCC4)c1 | 97.4% | 104.6% | 141.3% |  |  |  |  |  |  |  |  |
| O=C(Nc1ccc(F)cc1)c1cc2n(n1)CC(c1ccc3c(c1)OCO3)OC2 (centres undefined) | 105.3% | 113.8% | 123.2% |  |  |  |  |  |  |  |  |
| CCNc1ncnc2sc3c(c12)CCN(Cc1ccncc1)C3 | 89.5% | 97.1% | 94% |  |  |  |  |  |  |  |  |
| O=C(CN1C(=O)NC(c2ccc(Cl)cc2)C2=C1COC2=O)Nc1ccc(F)c(F)c1 (centres undefined) | 84.1% | 69.6% | 171.6% |  |  | Active | inactive | inactive | 4.63 |  |  |
| Cc1oc(-c2ccc(Cl)cc2)nc1CN1CCCC(C(=O)N2CCN(C(=O)c3ccco3)CC2)C1 (centres undefined) | 116.9% | 101.8% | 172.8% |  |  | Active | inactive | inactive | 4.10 |  |  |

Reference: ChEMBL document CHEMBL6078650, “A Phenotypic High-Throughput Screen Identifies Small Molecule Modulators of Endogenous RGS10 in BV-2 Cells” (J Med Chem, 2024)
